A short description of data set [1]: folding enthalpy; higher = less favourable; fluorescence melt of hairpins on a sequencing array, two-state fit. Particulars: sodium 0.088 M. Summed up:
(§1)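 With Cy3 and quencher oligos annealed, library hairpins on a sequenced MiSeq flow cell were imaged for Cy3 fluorescence in 50 mM Na-HEPES pH 8.0, 25 mM NaCl, in 2.5 °C steps up to 60 °C. Melting temperature and folding enthalpy were derived from bootstrapped two-state fits of signals normalised to pre-quench Cy3 and to control constructs. Four replicates were combined by inverse variance, with fitted temperatures raised by 9.35 °C to match UV melts.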

Data set [2] in a line: melting temperature; fluorescence melt of hairpins on a sequencing array, two-state fit, raised by 9.35 °C to match UV melts. Particulars: sodium 0.088 M. The procedure, abridged: as §1

In the case of GACCACCGAAAGGTCGTC (((.(((....))).))), the folding enthalpy in data set [1] was -29.5 kcal/mol. For the same sequence, the Tm in data set [2] worked out at 45.1 °C.
With GACCACCGAAAGGTTGTC (((.(((....))).))), the folding enthalpy in data set [1] was -32.2 kcal/mol. The Tm in data set [2] came to 48.2 °C.
In the same order, the values of GACCACGAAAGTGAGTC ((((((....))).))) are -30.5 kcal/mol and 52.2 °C.
With GACCACGAAAGTGATGTC ((((((....)))..))), the folding enthalpy in data set [1] is -17.6 kcal/mol. Besides, in data set [2], the Tm was determined as 38.3 °C.
Taken in the same sequence, the figures for GACCACGAAAGTGCCGTC ((((((....)))..))) were -12 kcal/mol and 33.6 °C.
GACCACGAAAGTGCGTC ((((((....))).))): in data set [1], the folding enthalpy was -22.8 kcal/mol. The Tm in data set [2] came out at 53.7 °C.
In the same order, the values of GACCACGAAAGTGGGTC ((((((....))).))) are -13.7 kcal/mol and 60.1 °C.
Take GACCACGAAAGTGTCGTC ((((((....)))..))): in data set [1], the folding enthalpy was -18.7 kcal/mol. For the same sequence, the Tm in data set [2] was 44.8 °C.
Turning to GACCACGGAAACGTGACC (..((((....))))..), in data set [1], the folding enthalpy was -8.43 kcal/mol. The Tm in data set [2] was 29.2 °C.
Regarding GACCAGCGAAAGCTGTC (((.(((....)))))), in data set [1], the folding enthalpy is -11.3 kcal/mol. In data set [2], the Tm was determined as 45 °C.
In the same order, the values of GACCAGGCGAAAGCCGTC (((..(((....)))))) are -7.64 kcal/mol and 36.2 °C.
On to GACCAGGGAAACCTAGTC (((.(((....))).))), for which the folding enthalpy in data set [1] is -16.9 kcal/mol. In addition, the Tm in data set [2] was 32.7 °C.
GACCATGGAAACATGGTC (((((((....))))))): the folding enthalpy in data set [1] was -43.1 kcal/mol. In addition, the Tm in data set [2] came out at 65.1 °C.
GACCCACGAAAGTGCGTC (((.(((....))).))): the folding enthalpy in data set [1] is -26.1 kcal/mol. Moreover, the Tm in data set [2] was 46.7 °C.
Taken in the same sequence, the figures for GACCCACGAAAGTGGTC (((.(((....)))))) were -13.3 kcal/mol and 51.5 °C.
GACCCCCGAAAGGGTGTC (((.(((....))).))): the folding enthalpy in data set [1] is -25 kcal/mol. Besides, the Tm in data set [2] came to 51.8 °C.
In the same order, the values of GACCCCGAAAGGGAAGTC ((((((....)))..))) are -16.1 kcal/mol and 42.1 °C.
Take GACCCCGAAAGGGGCGTC ((((((....)))..))): in data set [1], the folding enthalpy is -11.7 kcal/mol. In addition, in data set [2], the Tm came out at 61.4 °C.
Taken in the same sequence, the figures for GACCCCGAAAGGGGTGTC ((((((....)))..))) were -9.59 kcal/mol and 60.6 °C.
Taken in the same sequence, the figures for GACCCCGGAAACGGGGCC (.(((((....))))).) were -12.9 kcal/mol and 53.6 °C.
With GACCCGACGAAAGTCGTC (((..(((....)))))), the folding enthalpy in data set [1] was -6.62 kcal/mol. For the same sequence, the Tm in data set [2] was determined as 25.9 °C.
Regarding GACCCGCGAAAGCGGTC (((.(((....)))))), the folding enthalpy in data set [1] is -10 kcal/mol. In data set [2], the Tm was 52.1 °C.
In the same order, the values of GACCCTGGAAACAAGGTC ((((.((....)).)))) are -27.1 kcal/mol and 35.3 °C.
In the same order, the values of GACCCTGGAAACAGGGCC (.(((((....))))).) are -17.2 kcal/mol and 47.2 °C.
For GACCGCCGAAAGGCAGTC (((.(((....))).))), the folding enthalpy in data set [1] was -20.9 kcal/mol. Besides, the Tm in data set [2] came out at 54.3 °C.
Take GACCGCGAAAGCGAGGTC ((((((....)))..))): the folding enthalpy in data set [1] is -19.2 kcal/mol. The Tm in data set [2] was determined as 56.6 °C.
Regarding GACCGCGAAAGCGCCGTC ((((((....)))..))), in data set [1], the folding enthalpy was -14.1 kcal/mol. Moreover, in data set [2], the Tm is 36.6 °C.
Taken in the same sequence, the figures for GACCGCGAAAGCGTAGTC ((((((....)))..))) were -14.6 kcal/mol and 46.5 °C.
Taken in the same sequence, the figures for GACCGCGAAAGCGTGGTC ((((((....)))..))) were -18.6 kcal/mol and 50.9 °C.
In the same order, the values of GACCGCGGAAACACGGCC (.(((.(....).))).) are -22.2 kcal/mol and 37 °C.
For the sequence GACCGCGGAAACGCGACC (..((((....))))..), in data set [1], the folding enthalpy is -7.67 kcal/mol. Also, the Tm in data set [2] was 28.9 °C.
Take GACCGCGGAAACGCGATC ((.((((....)))).)): the folding enthalpy in data set [1] is -14.8 kcal/mol. Besides, in data set [2], the Tm was found to be 50.7 °C.
As to GACCGGCGAAAGCCTGTC (((.(((....))).))), the folding enthalpy in data set [1] was -22.3 kcal/mol. Further, the Tm in data set [2] was 49.6 °C.
Taken in the same sequence, the figures for GACCGGGGAAACTCGGTC (((((.(....).))))) were -50.3 kcal/mol and 56.3 °C.
In the same order, the values of GACCGTGAAAACGGTC ((((((....)))))) are -41.1 kcal/mol and 68.1 °C.
In the same order, the values of GACCGTGCGAAAGCAGTC (((..(((....)))))) are -11.4 kcal/mol and 29.6 °C.
Consider GACCGTGGAAACACGACC (..((((....))))..), for which the folding enthalpy in data set [1] is -10.8 kcal/mol. Moreover, the Tm in data set [2] is 28 °C.

For the origin of these results see the array DNA melting data of Ke et al. (doi:10.1101/2024.01.08.574731).
